Consider 2 molecules from ChEMBL document CHEMBL1641468, “Synthesis of modified siRNA bearing C-5 polyamine-substituted pyrimidine nucleoside in their 3'-overhang regions and its RNAi activity” (Bioorg Med Chem Lett, 2011).

The source made the active and inactive calls. The calls are words filed in the database; no cut-off is given here.

The nature of series [1]: Chemical stability of the compound in presence of snake venom phosphodiesterase after 30 mins by RP-HPLC analysis. The class given is physicochemical. Conditions: 0.5 h. The method in brief:
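Each oligoribonucleotide (0.8 nmol) incubated with snake venom phosphodiesterase, a 3'-exonuclease (0.01 U), in 200 mM Tris–HCl pH 8.0 with 100 mM MgCl₂ at 37 °C for 5 and 30 min; mixtures analysed by RP-HPLC, remaining full-length RNA expressed as fraction of total RNA from chromatogram peak areas.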

For series [2], the target named is T1, Hepatocyte nuclear factor 4-alpha (Homo sapiens) (UniProt P41235).
T1 sequence (whole entry): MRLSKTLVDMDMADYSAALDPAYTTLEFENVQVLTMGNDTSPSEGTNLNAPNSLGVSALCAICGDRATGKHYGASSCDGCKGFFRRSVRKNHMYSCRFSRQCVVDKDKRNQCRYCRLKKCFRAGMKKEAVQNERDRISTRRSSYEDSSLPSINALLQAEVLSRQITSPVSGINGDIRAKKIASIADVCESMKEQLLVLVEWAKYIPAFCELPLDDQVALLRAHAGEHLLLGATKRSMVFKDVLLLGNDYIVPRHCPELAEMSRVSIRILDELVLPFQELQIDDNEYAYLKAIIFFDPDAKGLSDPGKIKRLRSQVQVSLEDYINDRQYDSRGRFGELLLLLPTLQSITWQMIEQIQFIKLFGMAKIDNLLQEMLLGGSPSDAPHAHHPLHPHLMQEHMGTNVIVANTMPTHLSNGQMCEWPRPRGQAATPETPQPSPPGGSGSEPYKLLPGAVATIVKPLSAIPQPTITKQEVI
In words: Inhibition of HNF4alpha mRNA expression in human HepG2 cells after 24 hrs by RT-PCR analysis. It counts as cell-based. Particulars: in the assay text read “after 48 hrs” for “after 24 hrs”. Summed up:
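HepG2 cells were grown in DMEM with 5% FBS at 37 °C and transfected with siRNA using a transfection reagent. After 24 h at 37 °C, the medium was changed to DMEM with 10% FBS and cells were incubated a further 24 h. Total RNA was reverse-transcribed for real-time PCR (40 cycles). HNF4α mRNA was normalized to GAPDH by ΔΔCt and expressed relative to nonsense control siRNA, using the mean Ct of duplicate PCRs from independent cells.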

The target in series [3] is T1, Hepatocyte nuclear factor 4-alpha (Homo sapiens). In words: Inhibition of HNF4alpha mRNA expression in human HepG2 cells after 24 hrs by real-time RT-PCR.

Turning to `Cc1cn([C@H]2C[C@H](OP(=O)(O)OC[C@H]3O[C@@H](n4cc(CC(=O)NCCN(CCN)CCN)c(=O)[nH]c4=O)C[C@@H]3O)[C@@H](COP(=O)(O)O[C@@H]3[C@H](O)[C@@H](COP(=O)(O)O[C@H]4[C@@H](O)[C@H](n5cnc6c(N)ncnc65)O[C@@H]4COP(=O)(O)O[C@H]4[C@@H](O)[C@H](n5ccc(N)nc5=O)O[C@@H]4COP(=O)(O)O[C@H]4[C@@H](O)[C@H](n5cnc6c(N)ncnc65)O[C@@H]4COP(=O)(O)O[C@@H]4[C@H](O)[C@@H](COP(=O)(O)O[C@@H]5[C@H](O)[C@@H](COP(=O)(O)O[C@H]6[C@@H](O)[C@H](n7ccc(=O)[nH]c7=O)O[C@@H]6COP(=O)(O)O[C@@H]6[C@H](O)[C@@H](COP(=O)(O)O[C@@H]7[C@H](O)[C@@H](COP(=O)(O)O[C@H]8[C@@H](O)[C@H](n9ccc(=O)[nH]c9=O)O[C@@H]8COP(=O)(O)O[C@@H]8[C@H](O)[C@@H](COP(=O)(O)O[C@H]9[C@@H](O)[C@H](n%10ccc(N)nc%10=O)O[C@@H]9COP(=O)(O)O[C@@H]9[C@H](O)[C@@H](COP(=O)(O)O[C@H]%10[C@@H](O)[C@H](n%11ccc(=O)[nH]c%11=O)O[C@@H]%10COP(=O)(O)O[C@@H]%10[C@H](O)[C@@H](COP(=O)(O)O[C@H]%11[C@@H](O)[C@H](n%12cnc%13c(N)ncnc%13%12)O[C@@H]%11COP(=O)(O)O[C@H]%11[C@@H](O)[C@H](n%12ccc(N)nc%12=O)O[C@@H]%11COP(=O)(O)O[C@@H]%11[C@H](O)[C@@H](COP(=O)(O)O[C@H]%12[C@@H](O)[C@H](n%13cnc%14c(=O)[nH]c(N)nc%14%13)O[C@@H]%12COP(=O)(O)O)O[C@H]%11n%11cnc%12c(=O)[nH]c(N)nc%12%11)O[C@H]%10n%10cnc%11c(=O)[nH]c(N)nc%11%10)O[C@H]9n9cnc%10c(=O)[nH]c(N)nc%109)O[C@H]8n8cnc9c(=O)[nH]c(N)nc98)O[C@H]7n7cnc8c(=O)[nH]c(N)nc87)O[C@H]6n6cnc7c(=O)[nH]c(N)nc76)O[C@H]5n5cnc6c(=O)[nH]c(N)nc65)O[C@H]4n4cnc5c(=O)[nH]c(N)nc54)O[C@H]3n3cnc4c(N)ncnc43)O2)c(=O)[nH]c1=O`, the Stability entry in series [1] is listed as “Stable”. Also, the result in series [2] and in series [3] was Active.
As to `NCCN(CCN)CCNC(=O)Cc1cn([C@H]2C[C@H](OP(=O)(O)OC[C@H]3O[C@@H](n4cc(CC(=O)NCCN(CCN)CCN)c(=O)[nH]c4=O)C[C@@H]3O)[C@@H](COP(=O)(O)O[C@@H]3[C@H](O)[C@@H](COP(=O)(O)O[C@H]4[C@@H](O)[C@H](n5cnc6c(N)ncnc65)O[C@@H]4COP(=O)(O)O[C@H]4[C@@H](O)[C@H](n5ccc(N)nc5=O)O[C@@H]4COP(=O)(O)O[C@H]4[C@@H](O)[C@H](n5cnc6c(N)ncnc65)O[C@@H]4COP(=O)(O)O[C@@H]4[C@H](O)[C@@H](COP(=O)(O)O[C@@H]5[C@H](O)[C@@H](COP(=O)(O)O[C@H]6[C@@H](O)[C@H](n7ccc(=O)[nH]c7=O)O[C@@H]6COP(=O)(O)O[C@@H]6[C@H](O)[C@@H](COP(=O)(O)O[C@@H]7[C@H](O)[C@@H](COP(=O)(O)O[C@H]8[C@@H](O)[C@H](n9ccc(=O)[nH]c9=O)O[C@@H]8COP(=O)(O)O[C@@H]8[C@H](O)[C@@H](COP(=O)(O)O[C@H]9[C@@H](O)[C@H](n%10ccc(N)nc%10=O)O[C@@H]9COP(=O)(O)O[C@@H]9[C@H](O)[C@@H](COP(=O)(O)O[C@H]%10[C@@H](O)[C@H](n%11ccc(=O)[nH]c%11=O)O[C@@H]%10COP(=O)(O)O[C@@H]%10[C@H](O)[C@@H](COP(=O)(O)O[C@H]%11[C@@H](O)[C@H](n%12cnc%13c(N)ncnc%13%12)O[C@@H]%11COP(=O)(O)O[C@H]%11[C@@H](O)[C@H](n%12ccc(N)nc%12=O)O[C@@H]%11COP(=O)(O)O[C@@H]%11[C@H](O)[C@@H](COP(=O)(O)O[C@H]%12[C@@H](O)[C@H](n%13cnc%14c(=O)[nH]c(N)nc%14%13)O[C@@H]%12COP(=O)(O)O)O[C@H]%11n%11cnc%12c(=O)[nH]c(N)nc%12%11)O[C@H]%10n%10cnc%11c(=O)[nH]c(N)nc%11%10)O[C@H]9n9cnc%10c(=O)[nH]c(N)nc%109)O[C@H]8n8cnc9c(=O)[nH]c(N)nc98)O[C@H]7n7cnc8c(=O)[nH]c(N)nc87)O[C@H]6n6cnc7c(=O)[nH]c(N)nc76)O[C@H]5n5cnc6c(=O)[nH]c(N)nc65)O[C@H]4n4cnc5c(=O)[nH]c(N)nc54)O[C@H]3n3cnc4c(N)ncnc43)O2)c(=O)[nH]c1=O`, the Stability entry in series [1] is “Stable”. In addition, the result in series [2] and in series [3] was Active.
